Measurements taken from publication PMC6333999 (Cancer Research and Treatment : Official Journal of Korean …, 2018).
Each block holds one molecule with its values, some of them ahead of it.

Legend:
[1] = tested on: p38α; details: background statement, no reference given; cited from earlier work
[2] = tested on: p38α; experiment: SPR binding of peptide with p38α; details: BIAcore 3000, p38α on Ni-NTA chip, peptide in HBS-EP buffer
Outline: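 Pure p38α protein captured on an Ni-NTA chip. Test peptide in HBS-EP buffer injected at 0.23, 0.46 and 0.77 mM. Sensorgrams recorded, and association (KA) and dissociation (KD) constants fitted from them.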

[3] = tested on: p38δ; experiment: Percentage inhibition assay by ELISA; type: biochemical
Outline: (§1)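 Added to ATF-2-coated plates, 1 h at 37°C. Anti-phospho-ATF-2 1:400, then AP anti-rabbit IgG 1:4,000, each 1 h at 37°C. pNPP (pH 8.1) 90 min, NaOH stop, A405. Enzyme without peptide taken as 100% activity for % inhibition.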

[4] = tested on: p38α; experiment: Percentage inhibition assay by ELISA; type: biochemical; details: ATF-2 substrate, same experiment as p38δ
Outline: as §1

[5] = biological target: T1, recombinant GST-tag p38δ protein (UniProt O15264); experiment: SPR
T1 sequence: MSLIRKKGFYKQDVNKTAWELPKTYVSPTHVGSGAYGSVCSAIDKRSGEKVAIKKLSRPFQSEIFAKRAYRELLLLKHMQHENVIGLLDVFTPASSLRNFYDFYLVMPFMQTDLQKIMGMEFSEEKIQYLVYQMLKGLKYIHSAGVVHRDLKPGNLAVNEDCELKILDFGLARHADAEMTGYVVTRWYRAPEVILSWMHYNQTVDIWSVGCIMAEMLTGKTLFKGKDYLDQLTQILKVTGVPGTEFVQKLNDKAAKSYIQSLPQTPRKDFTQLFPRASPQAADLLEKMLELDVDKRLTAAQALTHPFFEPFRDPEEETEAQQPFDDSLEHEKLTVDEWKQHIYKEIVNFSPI

Molecule: C[S+]([O-])c1ccc(-c2nc(-c3ccncc3)c(-c3ccc(F)cc3)[nH]2)cc1 (stereo not drawn) [SB203580]
specificity for p38α [1]: very specific p38α inhibitor

binding to p38α [2]: no binding was observed
Molecule: WFYH
percentage inhibition of p38δ ([3]; 75 μM peptide, ELISA, ATF-2 substrate, 100 μM ATP, pH 7.5, 37°C, 1 hour, 405 nm): 77% | phosphorylation of ATF-2 by p38δ ([3]; kinetic assays, pure p38δ protein incubated with peptide): reduction in phosphorylation of ATF-2 | inhibition of p38α [4]: no inhibition

Kd [5]: 0.704 nM
Molecule: WFYH [WFYH tetrapeptide]
